High-throughput results (PubChem BioAssay)
NPY-Y2 antag = NPY-Y2 receptor antagonists, primary screen, cell-based; Neuropeptide Y receptor type 2 (Homo sapiens), P49146; NPY-Y2 expressing cells, antagonist mode; inhibition, % at 2.7 µM; 140,000 tested, 0.99% active; in the data active = inhibition above about 17%;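 note: 0% = vehicle with agonist challenge and 100% = reference antagonist with challenge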
NPY-Y1 PAM-ag = NPY-Y1 receptor potentiators or agonists, primary screen, cell-based; 220,000 tested, 0.37% active; NPY-Y1 expressing cells, potentiator/agonist activation; activation, % at 3.6 µM; Neuropeptide Y receptor type 1 (Homo sapiens), P25929; in the data active = activation above about 33%, passing the limit was not always enough;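 note: cells stimulated with NPY at EC10 then isoproterenol at EC100; 0% = low agonist plus stimulus and 100% = saturating agonist plus stimulus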
Target sequence (P25929 whole entry, looked up): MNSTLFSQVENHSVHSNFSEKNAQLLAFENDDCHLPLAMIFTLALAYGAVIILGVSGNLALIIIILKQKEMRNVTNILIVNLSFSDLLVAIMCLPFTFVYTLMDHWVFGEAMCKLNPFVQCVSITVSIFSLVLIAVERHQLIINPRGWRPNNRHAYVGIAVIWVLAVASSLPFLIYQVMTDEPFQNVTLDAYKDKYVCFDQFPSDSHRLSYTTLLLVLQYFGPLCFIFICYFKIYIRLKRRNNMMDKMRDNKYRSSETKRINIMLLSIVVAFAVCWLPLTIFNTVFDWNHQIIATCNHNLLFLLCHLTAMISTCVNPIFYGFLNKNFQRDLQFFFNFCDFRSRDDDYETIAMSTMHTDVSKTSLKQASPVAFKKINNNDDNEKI
NPY2 pot ag = NPY-Y2 potentiators or agonists, primary screen, cell-based. Neuropeptide Y receptor type 2 (Homo sapiens), P49146. cells expressing NPY-Y2, potentiator/agonist read-out. activation, % at 3.6 µM. 220,000 tested, 0.45% active; in the data active = activation above about 27%;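 note: cells stimulated with NPY near EC25 plus isoproterenol at EC100; 0% = vehicle plus submaximal agonist and 100% = vehicle plus saturating agonist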
NPY-Y1 antag = NPY-Y1 receptor antagonists, primary screen, cell-based. inhibition, % at 3.6 µM. HEK293-CNG Y1 cells, membrane potential fluorescence; NPY at EC95, then isoproterenol. Neuropeptide Y receptor type 1 (Homo sapiens), P25929. 200,000 tested, 1% active;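 active = inhibition above the campaign mean inhibition of all tested compounds plus 3 SD, cut at about 20% in these data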;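 note: 0% = DMSO wells given NPY plus isoproterenol and 100% = isoproterenol alone without NPY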
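Assay system: HEK293 Y1/CNG channel cell line; Doses: single compound dose of 3.6 µM, 0.4% DMSO; Timing: dye 3 h, compound 60 min room temperature, stimulation 45 min; Technique: Membrane-potential fluorescent dye readout; Measure: % inhibition of NPY effect.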
Numbers without * were called inactive; . = not tested or not shown. The list is not random: actives were taken first. Their share in the collection is about 1.8%.

SMILES	NPY-Y2 antag	NPY-Y1 PAM-ag	NPY2 pot ag	NPY-Y1 antag
Brc1ccc(-c2csc(Nc3nc(-c4ccc(Br)cc4)cs3)n2)cc1	.	-11.4	-11.6	.
CCN(CC)CCCN=Cc1c(O)n(Cc2ccccc2)c(=O)c2ccccc12	3.7	0.2	-11.5	2.6
Cc1nc(C#N)c(N/N=C/c2c(F)cccc2Cl)o1	1.4	-20.0	-11.4	0.6
COc1ccc(/C=N/NC(=O)c2ccc3nc[nH]c3c2)cc1	.	17.3	2.5	.
COc1ccc(CN2CCC(CO)(Cc3ccccc3)CC2)cc1Cn1cccn1	.	-16.6	-24.8	21.4*
CCOC(=O)CC1C(=O)NCCN1C(=O)c1cc2c(=O)n3cccc(C)c3nc2s1 (stereo not given)	0.3	-15.7	-9.4	0.6
S=C(Nc1cccnc1)Nc1ccccc1Br	.	-4.2	-5.6	2.5
O=C(O)c1cc(/C=C/c2ccc(N3CCOCC3)c([N+](=O)[O-])c2)nc2ccccc12	.	53.5*	77.6*	.
COc1ccccc1CNCC(O)(c1ccc(Cl)cc1)c1ccc(Cl)cc1	21.2*	-36.9	-4.6	20.9*
Cc1cc(C(=O)CN2CCCC2)c(C)n1-c1ccc(Cl)cc1	.	-3.4	-2.3	20.9*
Cc1cc(C)n2c(=O)c3ccc(Cl)cc3nc2c1C#N	.	7.3	5.2	2.9
CC1CCC(C(C)C)C(OC(=O)Cn2c(-c3ccc(Cl)cc3)[n+](C)c3ccccc32)C1 (stereo not given)	.	-61.3	-60.3	.
CC1CC(C)CN(CC(C)(C)NS(=O)(=O)c2ccc(Cl)cc2)C1 (stereo not given)	1.3	-9.2	-18.8	11.5
CCN(CC)CCCN=Cc1c(O)n(-c2ccccc2C)c(=O)c2ccccc12	.	21.9	-5.0	.
O=C(Nc1ccc(S(=O)(=O)Nc2nccs2)cc1)/C(=C/c1ccccc1Cl)NC(=O)c1ccccc1	-0.9	-2.3	-5.1	-3.8
COc1cccc2sc(Nc3nc(-c4ccncc4)cs3)nc12	.	40.4*	35.2*	-13.9
CC(C)Oc1cccc(C(=O)C2CCCN(Cc3cnc(N4CCOCC4)s3)C2)c1 (stereo not given)	.	13.3	14.1	3.1
O=C(c1ccc(-c2ccc(Cl)cc2Cl)o1)N1CCOCC1	.	-0.6	-1.6	1.9
O=C(CN1C2=NCCN2c2ccccc21)C12CC3CC(CC(C3)C1)C2	48.8*	-97.0	-33.3	67.3*
O=C(O)c1ccc(S(=O)(=O)c2ccc(Sc3ccc(C(=O)O)c(C(=O)O)c3)cc2)cc1	.	-5.7	-3.4	1.2
Cc1cc(C)cc(NC(=S)NCCN(C2CCCCC2)C2CCCC2)c1	.	-13.6	-21.4	21.1*
CC1(C)c2ssc(=S)c2-c2ccccc2N1C(=O)CSC1=NCCS1	-4.1	39.2	34.3*	-5.3
CCOc1ccccc1N(C(=O)c1snc(C(N)=O)c1N)C(C(=O)NC1CCCC1)c1ccco1 (stereo not given)	19.5*	-4.1	-2.0	26.4*
Cc1noc(C)c1C(=O)N1CC(C)OC(C)C1 (stereo not given)	1.2	3.7	0.7	12.7
COc1ccc(CCNCC(O)COc2cccc(Br)c2)cc1OC (stereo not given)	.	104.8*	81.8*	.
SMILES	NPY-Y2 antag	NPY-Y1 PAM-ag	NPY2 pot ag	NPY-Y1 antag
c1ccc(Cn2c3ccccc3c3nnc(SCCN4CCCCC4)nc32)cc1	.	-30.8	-14.1	.
COc1ccc(CCNC(=O)c2ccc3ccccc3n2)cc1OC	.	3.3	-18.6	20.1*
COc1ccc(-c2nnc(CSc3nc4ccccc4c(=O)n3CC(C)C)o2)cc1OC	27.8*	-29.7	-36.7	25.6*
C/C(=N\NC(=O)c1nn(C)cc1Br)c1cccc(NC(=O)C(C)(C)C)c1	1.4	102.9*	41.2*	-8.1
CCC(C)(C)n1nnnc1C(c1ccc(C)cc1)N1CCN(Cc2cccnc2)CC1 (stereo not given)	-0.3	6.3	-5.1	9.1
COc1ccc(C(=O)/C=C/NCc2ccc(F)cc2)cc1OC	.	-7.0	0.2	.
O=C(Nc1ccccc1)C1C2CCC3C(CCC21)C3(Cl)Cl (stereo not given)	13.8	-0.8	-16.9	20.6*
CC(COC(=O)c1ccccc1)(COC(=O)c1ccccc1)/[N+]([O-])=C/c1ccccc1	18.3*	-14.3	-10.2	21.3*
COc1ccc(-c2noc(COc3ccc4c(c3)OCO4)n2)cc1OC	12.0	-23.3	-22.7	26.0*
CCOC(=O)c1sc(N(C)C(C)=O)nc1C	1.1	9.4	6.9	1.9
C#CC(=O)N(c1cccc(OC)c1)C(C(=O)NC1CCCC1)c1cccs1 (stereo not given)	-0.2	55.1*	47.2*	-4.2
CCOc1ccc(NCc2cc3c(C(C)(C)C)nn(-c4ccccc4)c3[nH]c2=O)cc1	-1.8	56.0*	35.2*	-10.6
Cc1nc(NCCCn2ccnc2)c2ccccc2n1	2.0	12.7	0.7	-0.2
COc1cc2c(cc1OC)-c1cc(N3CCCc4ccccc43)nc(=O)n1CC2	135.8*	-39.7	-9.9	122.6*
CCc1ccc(Nc2nnc(SCC(=O)Nc3cccnc3Cl)s2)cc1	0.4	-15.5	-0.7	-1.6
CCOC(=O)c1cnc2ccc(OC)cc2c1NCc1ccccc1	19.3*	-74.5	-51.3	26.6*
Nc1nc(CCl)nc(Nc2ccccc2)n1	.	12.2	-7.8	-2.8
COc1cc2c(cc1OC)-c1cc(N3CCCCCC3)nc(=O)n1CC2	32.3*	-23.1	-3.0	24.4*
CN(C)S(=O)(=O)Oc1cccc(C(=O)Nc2ccccc2Cl)c1	1.8	-6.9	5.9	-2.3
Cc1ccc(-c2nn(CC(=O)NN3CCOCC3)c(=O)c3ccccc23)cc1	.	3.9	9.5	.
CC(=O)Nc1nonc1-c1nc2ccccc2n1CCC(C)C	17.8*	-71.7	-17.1	42.8*
O=C(CSc1nc2ccccc2c(=O)n1Cc1ccco1)N1CCCC1	.	-3.3	1.3	-0.6
O=C(CC1C(=O)N(c2ccc(Cl)cc2)C(=S)N1CCc1ccncc1)Nc1ccc(F)cc1 (stereo not given)	-2.5	60.9*	52.2*	-7.6
CC(C)c1ccc(/C=C(\NC(=O)c2ccccc2)C(=O)NCCCN2CCOCC2)cc1	.	3.9	-12.1	.
Cc1ccc(S(=O)(=O)Nc2ccc(Br)cc2/C=N/n2cnnc2)cc1	1.1	49.4*	47.2*	-18.0
SMILES	NPY-Y2 antag	NPY-Y1 PAM-ag	NPY2 pot ag	NPY-Y1 antag
Cc1cc(C)nc(NC(=O)c2cc(Br)ccc2Cl)n1	.	-40.9	-1.5	-0.4
Cc1cc(N=Nc2ccccc2)c(NCC(O)C(O)C(O)CO)cc1C (stereo not given)	.	73.2*	56.6*	-16.3
CN1CCc2c1nc1ccccc1c2N=C1CCCN1Cc1ccccc1	21.9*	-45.6	-15.8	22.4*
O=C(COC(=O)/C=C/c1ccc(Cl)cc1Cl)NCc1ccco1	.	-18.1	-1.7	5.4
Cc1ccc2nc(N3C(=O)C(O)=C(C(=O)c4ccco4)C3c3cccs3)sc2c1 (stereo not given)	19.0*	-31.9	-19.9	36.8*
Cc1ccc(-c2n[nH]c(=S)n2/N=C/c2c(C)[nH]n(-c3ccccc3)c2=O)cc1	.	12.7	-9.7	0.3
CCCCn1c(N)c(C(=S)NC(=O)CC(C)(C)C)c(=O)n(C)c1=O	4.4	-1.1	-2.5	3.7
